# APP transl inh = inhibitors of APP translation via 5'UTR reporter, primary screen, APP 5'UTR luciferase, SH-SY5Y cells | AID 1285, 2008 | 190,000 compounds, 0.82% hits | inhibition, % at 2 µM | SH-SY5Y APP 5'UTR-luciferase reporter, luminescence;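 active = inhibition above a set limit, derived from the sample mean plus 3 SD, cut at about 45% in these data; inconclusive = one replicate passes the limit while the other fails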
# MT stabilizer = microtubule stabilizers in HeLa cells, primary screen, imaging, high-content imaging; HeLa tubulin immunostaining HCS, 24 h; share of cells brighter than vehicle mean+2SD; % tubulin-high responders, % at 10 µM; 200,000 compounds, 0.83% hits;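 active = plate Z-score above 3 for both tubulin-high and condensed-nucleus cell shares, with cell loss under 80%, at 10 µM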;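 also: anti alpha tubulin signal scored within the nucleus-defined area of each cell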
# IEC-6 tox = cytotoxicity in IEC-6 intestinal epithelial cells, primary screen, cytotoxicity control for KLF5 inhibitor project, cell-based, luminescence | IEC-6 cytotoxicity, luminescence viability | inhibition, % at 5 µM | 290,000 compounds, 0.78% hits | AID 1825, 2009;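 also: 0% = plate median of test compound wells and 100% = cytotoxic reference compound wells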
# b-catenin transl = modulators of beta-catenin nuclear translocation, primary screen, imaging, HeLa cells, immunofluorescence, high-content. nuclear translocation activity, % at 5 µM. 190,000 compounds, 0.3% hits;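 active = nuclear translocation activity above 50% at 5 µM, with a well cell count of 50 or more; inconclusive = wells under 50 cells across six images, flagged as toxic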;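 also: per-cell ratio of nuclear to cytoplasmic median beta-catenin stain intensity; plate controls were DMSO negative control for no effect and GSK-3 inhibitor IX positive control for full effect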
#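 Technique: fluorescence imaging of beta-catenin antibody stain plus DAPI / Material: human HeLa cell line / Incubation: compound treatment 24 h, 37°C, 5% CO2 / Read-out basis: % activation of per-cell nuclear versus cytoplasmic median beta-catenin signal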
# BaF3 tox = parental Ba/F3 cell viability inhibition, counter-screen for JAK2V617F inhibitor project, murine pro-B, CellTiter-Glo luminescence; 220,000 compounds, 1.1% hits; CellTiter-Glo ATP luminescence; inhibition, % at 5.6 µM;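 active = inhibition above a per-campaign cutoff, the mean inhibition of all tested compounds plus 3 SD, cut at about 27% in these data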;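 also: 0% = DMSO wells and 100% = JAK Inhibitor I control wells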
# Ba/F3 V617F tox = reduced viability of JAK2V617F-dependent Ba/F3 cells, primary screen, JAK2V617F inhibitor project, cell-based, Ba/F3 EpoR-JAK2V617F, luminescence. ATP luminescence. inhibition, % at 5.6 µM. 220,000 compounds, 1.1% hits. AID 1446, 2008;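 active = inhibition above the campaign mean plus 3 SD over all tested compounds, cut at about 24% in these data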;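 also: cytokine-independent growth of Ba/F3 cells driven by EpoR plus mutant JAK2; 0% = DMSO-treated cells and 100% = JAK inhibitor I control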
# IEC-6 tox confirm = cytotoxic compounds in IEC-6 epithelial cells, confirmation, cytotoxicity control, cell-based, luminescence; shares compounds with IEC-6 tox; IEC-6 rat intestinal epithelial viability; inhibition, % at 5 µM; 1,900 compounds, 63% hits; AID 1907, 2009;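 also: 0% = vehicle and 100% = reference cytotoxic drug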
# * hit, by the source's call; ? = inconclusive; nt = not tested or not shown. The list is not random: actives were taken first. Their share in the collection is about 2.2%. Rule as the data show it, unless noted: active = inhibition above about 22%; inactive = the rest.
SMILES,APP transl inh,MT stabilizer,IEC-6 tox,b-catenin transl,BaF3 tox,Ba/F3 V617F tox,IEC-6 tox confirm
O=C(NC(=S)Nc1ccccc1N1CCOCC1)c1ccc(-c2ccccc2F)o1,nt,nt,-3,0,-4,-1,nt
Cc1ccccc1CN1CCNC(=O)C1CC(=O)NC1CCCCCCC1 (centres undefined),nt,nt,-4,nt,nt,nt,nt
CC1(C)CC(N2CCCC2)=CC(=[N+]2CCCCC2)C1,17,2,23*,2,67*,82*,33*
Cc1ccc(S(=O)(=O)Nc2cccc3cccnc23)c([N+](=O)[O-])c1,nt,nt,66*,nt,nt,nt,47*
O=c1c2oc3ccccc3c2ncn1Cc1ccccc1F,-4,3,34*,-1,-1,-5,12
CC1=C/C(=N\NC(=S)Nc2cccnc2)CC(C)(C)C1,-1,3,29*,0,7,8,59*
Cc1ccc(NC(=O)CSCc2cc(=O)n3cc(C)sc3n2)cc1,nt,nt,0,nt,nt,nt,nt
Fc1cccc(Cl)c1Cn1nnc(-c2ccc(N3CCOCC3)cc2)n1,-7,3,2,-2,0,-3,nt
CCOc1cc(CNc2ccc3c(c2)OCCO3)cc(Br)c1OCC(N)=O,-1,21,-7,-1,-1,1,nt
O=C(O)/C=C/c1ccc([N+](=O)[O-])o1,18,4,-8,0,4,0,nt
CCc1nc(C)cn1S(=O)(=O)c1ccc([N+](=O)[O-])cc1,0,2,1,0,4,-1,nt
Cc1c(O)ccc(C(=O)CN2CCN(Cc3ccc4c(c3)OCO4)CC2)c1O,-4,2,60*,1,-2,6,4
O=C(COc1ccccc1C(=O)NCc1ccccn1)Nc1ccc(Br)cc1,-53,2,0,-3,7,-2,nt
Cc1cccc(Nc2nc(N3CCOCC3)nc(N3CCOCC3)n2)c1,nt,nt,64*,nt,nt,nt,37*
COc1cc(CCC(=O)Nc2nnc(C)s2)cc(OC)c1OC,nt,nt,48*,nt,nt,nt,35*
COc1cc(OC)cc(C(=O)N[C@H](C(=O)Nc2ccc3c(c2)OCO3)C(C)C)c1,-2,3,-4,0,-2,-1,nt
Cc1ccc(-n2ncc(C(=O)Nc3cc(Cl)cc(Cl)c3)c2C2CCNCC2)cc1C,79*,62,98*,49,86*,95*,97*
Cc1ccc2cccc(NS(=O)(=O)c3ccccc3)c2n1,nt,nt,99*,nt,nt,nt,100*
NS(=O)(=O)c1ccc(N/N=C/c2cn(-c3ccccc3)nc2-c2cccs2)c([N+](=O)[O-])c1,1,9,-5,37,3,3,nt
Cc1nc2ccc(NC(=O)CCC3CCCC3)cc2s1,nt,nt,-6,nt,nt,nt,nt
CCC(=O)N1CCN(c2ccccc2NC(=O)c2ccc([N+](=O)[O-])o2)CC1,nt,nt,38*,nt,nt,nt,16
CS(=O)(=O)N1CCN(c2ccc(NC(=O)c3ccc([N+](=O)[O-])o3)cc2)CC1,66*,4,25*,12,-7,6,56*
Cc1ccc(N(C)S(=O)(=O)c2ccc(-c3cnc(C4CC4)o3)cc2)cc1,nt,nt,76*,nt,nt,nt,55*
CCSc1nnc(NC(=O)C2CC(=O)N(Cc3ccccc3)C2)s1 (centres undefined),10,2,2,-6,9,6,nt
CC(=O)NCc1ccc(C(=O)O)cc1,nt,nt,-3,0,2,-2,nt
SMILES,APP transl inh,MT stabilizer,IEC-6 tox,b-catenin transl,BaF3 tox,Ba/F3 V617F tox,IEC-6 tox confirm
Cc1ccc(-n2nc3c(N4CCC(C(=O)NCCc5ccccc5C)CC4)nnc(C)c3c2C)cc1,nt,nt,23*,nt,nt,nt,34*
O=S(=O)(NC1c2cccc3cccc(c23)C1N1CCNCC1)c1ccc(Cl)cc1 (centres undefined),-13,2,36*,1,11,6,8
Cc1ccccc1SC1CCN(Cc2nc(C3CC3)no2)CC1,2,3,2,2,3,-4,nt
COc1ccccc1NC(=O)CNC(c1ccccc1)c1ccccc1,nt,nt,-7,nt,nt,nt,nt
COC(=O)Nc1ccc(S(=O)(=O)N2c3ccccc3CCC2C)cc1 (centres undefined),61*,19*,48*,8,41*,57*,53*
CN1CCN(c2ccc(NC(=O)c3ccc(-c4ccc(Br)cc4)o3)cc2)CC1,2,3,25*,-3,10,6,-6
CN(C)CCNC(=O)c1cc2c(s1)-c1ccc(Cl)cc1SC2,nt,nt,101*,nt,nt,nt,28*
Nc1nonc1-n1nnc(C(=O)N/N=C/c2ccccc2)c1CN1CCc2ccccc21,nt,nt,-1,nt,nt,nt,nt
CCCN1CCc2c(sc3nc(SCC)n(-c4ccc(OC)cc4)c(=O)c23)C1,nt,nt,0,nt,nt,nt,nt
CCOC(=O)N=Nc1c2ccccc2c2nc3no[nH]c3nc12,94*,5,100*,-2,14,4,102*
Cc1ccc2nc(N/C(=N/S(=O)(=O)c3cccs3)c3ccccc3Cl)sc2c1,-29,5,-1,-3,9,2,nt
CC(C)c1onc(C(=O)N2CCC(C(N)=O)CC2)c1[N+](=O)[O-],nt,nt,5,-1,-1,-2,nt
CC(C)(C)c1ccc(OCC(=O)N/N=C/c2ccc(N3CCOCC3)cc2)cc1,4,3,-2,-1,-2,-4,nt
CC1(C)Cc2c(sc3ncnc(NNC(=S)NCc4ccccc4)c23)CO1,56*,29*,76*,0,80*,73*,16
CCc1nnc(NC(=O)c2cc(Cl)ccn2)s1,nt,nt,31*,nt,nt,nt,18
Cc1ccc(Nc2nc(-c3c(C)nc4ncccn34)cs2)cc1,95*,17*,90*,nt,78*,76*,59*
COc1ccccc1Nc1c2ccccc2nc2ccccc12,nt,nt,28*,nt,nt,nt,13
CCOc1ccc(Cn2cc(F)c(=O)[nH]c2=O)cc1,nt,nt,0,-1,0,-2,nt
Oc1ccc(Oc2ccc(Oc3ccc(O)cc3)cc2)cc1,nt,nt,42*,nt,nt,nt,-8
CCN(CC)S(=O)(=O)c1ccc2[nH]cc(C(=O)NCCN3CCCCCC3)c(=O)c2c1,3,4,-12,-1,4,-1,nt
Cc1cc(C(=O)NC2CCCc3c2cnn3-c2ccc(C)c(C)c2)n(C)n1 (centres undefined),nt,nt,38*,nt,nt,nt,27*
O=C1/C(=C/c2ccccc2)Nc2ccccc21,4,2,-3,0,0,-1,nt
Cc1nc2cc(-c3ccc(Br)cc3)[nH]n2c(=O)c1Cl,nt,nt,30*,nt,nt,nt,13
Cc1cc(NS(=O)(=O)c2ccccc2)c(C)c(Cl)c1O,nt,nt,nt,-10,nt,nt,nt
CCc1nnc(NC(=O)CCc2ccc(C)o2)s1,-3,2,-7,nt,3,-2,nt
CC(C)(C)c1ccc(C(=O)Nc2ccc(C(=O)NCc3cccnc3)cc2)cc1,nt,nt,98*,nt,nt,nt,91*
Cc1cc(NCc2ccccn2)n2nc(C)c(-c3ccccc3)c2n1,nt,nt,81*,-2,9,9,18

# Screens: PubChem, several laboratories
